Experimental data: publication PMC11932705 (Results in chemistry, 2024)
Entries after “also recorded” stand apart in the source; their conditions may differ.

System: adult S. mansoni
Assay: Single-concentration phenotypic severity score assay on adult worms
Assay type: cell-based, Schistosoma mansoni
Settings: severity score assay at 5 μM
In short: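 Adult S. mansoni were exposed to test compound at 5 μM. Adherence, shape, density and mobility were scored visually at 2, 5, 24 and 48 h using a constrained set of phenotypic descriptors, each typically valued 1. The descriptor values were summed into a severity score from 0 (no activity) to 4 (maximal activity). Each compound was screened twice as a singleton and representative data are reported.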

Structure (SMILES): O=C(Nc1cc(C(F)(F)F)cnn1)c1ccc(C(F)(F)F)cc1 [compound 49, 4-(Trifluoromethyl)-N-(5-(trifluoromethyl)pyridazin-3-yl)benzamide]
- Antischistosomal activity in words: abolished activity; also recorded: inactive against the worm

Structure (SMILES): O=C(Nc1cccc(C(F)(F)F)c1)c1cccc(C(F)(F)F)c1 [compound 33, 3-(Trifluoromethyl)-N-(3-(trifluoromethyl)phenyl)benzamide]
- Antischistosomal activity in words: potency is lost
